Records with an inconclusive call do not appear.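 How the source made its calls, unless noted: active means RAM network inhibition above 8.4% in each of two replicates, 3 SD over the compound average; inconclusive means above 8.4% inhibition in only one replicate; inactive means 8.4% inhibition or less in each replicate.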
Columns and labels:
[1] = OD615 S. cerevisiae growth inhibition, permissive medium, pilot counter-assay, permissive growth control for S. cerevisiae lifespan shortening project (AID 705;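 active means growth inhibition above 25% in both replicates, a cutoff set 3 SD above the mean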); details: OD615, 24 h, at 10 µM, stronger effect = higher value
Method in brief: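 Timing: 24 h exposure, 30 °C / Material: Saccharomyces cerevisiae strain carrying genetically modified DeaD replicative-lifespan system / Signal: OD at 615 nm / Compound: 10 µM single dose, 0.25% DMSO / Medium: SC raffinose/galactose permissive medium / Evaluation: reduction in yeast growth (OD615)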

[2] = Restrictive medium S. cerevisiae growth inhibition, OD615, pilot screen of yeast lifespan reduction project, restrictive growth control (AID 706;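 active means growth inhibition above a set limit, 3 SD over mean compound inhibition, in both replicates, cut at about 43% in these data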;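 further: modified DeaD lifespan yeast strain shifted to restrictive glucose medium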); details: OD615, 48 h, at 10 µM, stronger effect = higher value
Method in brief: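 System: Engineered S. cerevisiae DeaD strain | Detection: OD615 | Buffer or medium: CSMM-D glucose medium | Doses: 10 µM compound, 0.25% DMSO | Timing: 4 h pre-growth plus 48 h compound exposure, 30 °C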

[3] = viability gain of MRP-1-high H69AR cells under doxorubicin, pilot screen, MRP-1 activator project, CellTiter-Glo, duplicate (AID 807;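 active means viability increase at or above a cutoff of the median across tested compounds plus 3 SD, cut at about 8.5% in these data, passing the limit was not always enough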;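 further: compound pretreatment 18-22 h then 72 h combined with doxorubicin; 0% = doxorubicin alone and 100% = vehicle without doxorubicin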); details: H69AR viability with doxorubicin, CellTiter-Glo luminescence; at 10 µM; stronger effect = higher value
[4] = growth suppression of beta-catenin knockout HCT116, pilot screen, human colon tumor cells (AID 823;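 active means cell viability at or below a set limit in both duplicate runs, the limit being the all-compound median minus 4 SD, cut at about 23% in these data, passing the limit was not always enough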;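 further: 0% = wells killed by 20 µM Hyamine and 100% = untreated DMSO cell wells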); details: CellTiter-Glo, 60 h, at 10 µM, stronger effect = lower value
[5] = growth suppression of PTEN-deleted HCT116, pilot screen, cell-based, HCT116 clonal line, CellTiter-Glo (AID 824;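 active means viability at or below 27.92% in each of two runs, the all-compound median minus 4 SD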;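 further: 0% = 20 µM Hyamine control and 100% = vehicle cell control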); details: 60 h, at 10 µM, stronger effect = lower value
[6] = inhibitors of the yeast RAM network, pilot screen, dse1pr::URA3 reporter, 5-FOA selection (AID 869;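 active means inhibition over a set limit, the all-compound mean plus 3 SD, in both replicate runs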;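 further: 0% = DMSO wells with no growth and 100% = 10 µM 1-NA-PP1 with full growth; RAM network block rescues cells from 5-FOA so hits raise OD615 growth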); details: S. cerevisiae dse1pr::URA3 5-FOA growth, OD615, 2 d; at 10 µM; stronger effect = higher value; strain carries analog-sensitive mutant Cbk1 kinase
[7] = RAM signaling pathway blockade in yeast – S. cerevisiae, Pdr1DBD-CYC8 efflux-inhibited sensitized strain, primary screen (AID 1298);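 further: 0% = DMSO untreated cells without growth and 100% = 10 µM 1-NA-PP1 full growth; higher means more yeast growth rescued from 5-FOA killing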; details: S. cerevisiae cbk1-as DSE1-URA3 strain, 5-FOA growth OD615, 2 d; at 50 µM; stronger effect = higher value

CCOC(=O)N1CCN(C(=O)CCSc2ccccc2)CC1
inactive: growth inhibition [1] 2.04% | growth inhibition [2] 2.15% | viability increase [3] 0.84% | viability [4] 99.7% | viability [5] 97% | inhibition [6] 0.07% | RAM network inhibition [7] 0.95%

CC1CCCN(C(C(=O)Nc2ccc3c(c2)OCO3)c2ccccc2)C1 (centres undefined)
inactive: growth inhibition [1] -8.14% | growth inhibition [2] 5.27% | viability increase [3] -3.45% | viability [4] 79.6% | viability [5] 79.4% | inhibition [6] 1.85% | RAM network inhibition [7] 1.67%

Nc1nonc1/C(=N/O)N1CCN(CCO)CC1
inactive: growth inhibition [1] 1.46% | growth inhibition [2] -1.22% | viability increase [3] 0% | viability [4] 104% | viability [5] 100% | inhibition [6] 1.46% | RAM network inhibition [7] 0.95%

COc1ccc2ccccc2c1C1CC(=O)N2CN(C3CCCCC3)CSC2=C1C#N (centres undefined)
inactive: growth inhibition [1] 2.87% | growth inhibition [2] 25.4% | viability increase [3] -4.9% | viability [4] 81.3% | viability [5] 76.4% | inhibition [6] 2.05% | RAM network inhibition [7] 4.86%

CC(=NCCN1CCOCC1)C1=C(O)c2ccccc2C1=O
inactive: growth inhibition [1] -5.16% | growth inhibition [2] -12.6% | viability increase [3] -1.7% | viability [4] 103% | viability [5] 100% | inhibition [6] 1.3% | RAM network inhibition [7] -0.73%

C=CCSc1nnc(CSc2nc3sc4c(c3c(=O)[nH]2)CCCC4)n1-c1ccccc1
inactive: growth inhibition [1] 9.19% | growth inhibition [2] 37.7% | viability increase [3] 0.54% | viability [4] 93.2% | viability [5] 91.2% | inhibition [6] 1.42% | RAM network inhibition [7] 11%

COc1ccc(Cl)cc1NC(=O)C1CCCO1 (centres undefined)
inactive: growth inhibition [1] 0.985% | growth inhibition [2] -9.53% | viability increase [3] -2.12% | viability [4] 98.9% | viability [5] 94.7% | inhibition [6] 1.42% | RAM network inhibition [7] 2.75%

CNC(=O)c1c(N)sc2c1CCCCC2
inactive: growth inhibition [1] -2.01% | growth inhibition [2] 8.19% | viability increase [3] -3.12% | viability [4] 88.8% | viability [5] 88.1% | inhibition [6] 1.19% | RAM network inhibition [7] 4.13%

COc1ccccc1Nc1nc(N)nc(CN2CCOCC2)n1
inactive: growth inhibition [1] -12.9% | growth inhibition [2] -6.13% | viability increase [3] -0.98% | viability [4] 108% | viability [5] 101% | inhibition [6] 0.845% | RAM network inhibition [7] 3.74%

CCn1c(SCC(=O)N2CCN(c3ccccc3)CC2)nc2c(c1=O)SC(C)C2 (centres undefined)
inactive: growth inhibition [1] -13.4% | growth inhibition [2] -10.2% | viability increase [3] -2.66% | viability [4] 88.5% | viability [5] 78.4% | inhibition [6] 1.4% | RAM network inhibition [7] 2.11%

Nc1ccc(C(=O)c2ccc3c(c2)OCCO3)cc1N
inactive: growth inhibition [1] 4.75% | growth inhibition [2] 6.96% | viability increase [3] -6.58% | viability [4] 102% | viability [5] 97.5% | inhibition [6] 0.375% | RAM network inhibition [7] 4.41%

N=c1oc2ccccc2cc1-c1nc2ccccc2c(=O)[nH]1
inactive: growth inhibition [1] 2.5% | growth inhibition [2] 1.96% | viability increase [3] 2.52% | viability [4] 94.3% | viability [5] 96.3% | inhibition [6] 2% | RAM network inhibition [7] 4.24%

O=C1c2ccccc2C(=O)N1CCc1nc2ccccc2c(=O)n1CCCn1ccnc1
inactive: growth inhibition [1] -3.21% | growth inhibition [2] 11% | viability increase [3] -2.41% | viability [4] 95.5% | viability [5] 97% | inhibition [6] 2.01% | RAM network inhibition [7] 2.2%

Cc1cccc(C2CC(c3ccc(F)cc3)Nc3nc(N)nn32)c1 (centres undefined)
inactive: growth inhibition [1] -1.75% | growth inhibition [2] 18.4% | viability increase [3] 0.42% | viability [4] 92.3% | viability [5] 77.1% | inhibition [6] 0.09% | RAM network inhibition [7] 0.31%

COc1cc(NC(=O)c2cc(-c3cccc(O)c3)on2)cc(OC)c1OC
inactive: growth inhibition [1] -13.9% | growth inhibition [2] 3.45% | viability increase [3] -6.05% | viability [4] 89.8% | viability [5] 75.3% | inhibition [6] 4.79% | RAM network inhibition [7] 6.05%

Cc1cc(C)c2c(=O)[nH]c(SCC(=O)N3CCCCC3)nc2n1
inactive: growth inhibition [1] -12.1% | growth inhibition [2] -6.02% | viability increase [3] -0.84% | viability [4] 93.1% | viability [5] 101% | inhibition [6] 0.535% | RAM network inhibition [7] 2.3%

c1ccc(CNc2nc3ccccc3n3cnnc23)nc1
inactive: growth inhibition [1] -13.7% | growth inhibition [2] -8.93% | viability increase [3] -1.36% | viability [4] 105% | viability [5] 88.5% | inhibition [6] -0.44% | RAM network inhibition [7] 3.37%

Cc1onc(-c2ccccc2Cl)c1C(=O)NCc1ccc2c(c1)cc(C)n2C
inactive: growth inhibition [1] -6.07% | growth inhibition [2] -12.7% | viability increase [3] -3.02% | viability [4] 95.5% | viability [5] 84.6% | inhibition [6] 1.93% | RAM network inhibition [7] 5.14%

CCOC(=O)c1ccc(CSc2n[nH]c(C)n2)o1
inactive: growth inhibition [1] -3.09% | growth inhibition [2] -7.67% | viability increase [3] -2.58% | viability [4] 97.7% | viability [5] 96.7% | inhibition [6] -1.18% | RAM network inhibition [7] 1.95%

COC(=O)C1=C(C)N(C)C(C)=C(C(=O)OC)C1c1ccccc1C
inactive: growth inhibition [1] -18.8% | growth inhibition [2] -21.1% | viability increase [3] -0.42% | viability [4] 94.6% | viability [5] 87.7% | inhibition [6] 0.365% | RAM network inhibition [7] 3.87%

Cc1cc(-n2c(SCCC#N)nnc2-c2cccnc2)ccc1Cl
inactive: growth inhibition [1] -12.4% | growth inhibition [2] -22.3% | viability increase [3] -2.79% | viability [4] 98.7% | viability [5] 94.5% | inhibition [6] 3.32% | RAM network inhibition [7] 5.99%

Cc1cc(/C=N/n2cnnc2)c(C)n1-c1cc(Cl)ccc1Cl
inactive: growth inhibition [1] 3.15% | growth inhibition [2] 18.3% | viability increase [3] -3.01% | viability [4] 51.9% | viability [5] 69.7% | inhibition [6] 1.85% | RAM network inhibition [7] 1.38%

Cc1n[nH]c(C)c1S(=O)(=O)N(CC(=O)Nc1ccc2c(c1)OCCO2)c1ccc(C(C)C)cc1
inactive: growth inhibition [1] 2.8% | growth inhibition [2] 2.67% | viability increase [3] -5.15% | viability [4] 68.1% | viability [5] 63% | inhibition [6] -0.49% | RAM network inhibition [7] 3.78%

COC(=O)C1=C(C)N(C)C(=O)NC1c1ccc(O)c(OC)c1 (centres undefined)
inactive: growth inhibition [1] 0.58% | growth inhibition [2] -7.74% | viability increase [3] -0.98% | viability [4] 105% | viability [5] 98.9% | inhibition [6] 0.425% | RAM network inhibition [7] 6.2%

CCC(CC)C(=O)NCc1ccccc1OC
inactive: growth inhibition [1] 4.68% | growth inhibition [2] -4.89% | viability increase [3] -0.51% | viability [4] 99.1% | viability [5] 101% | inhibition [6] 0.98% | RAM network inhibition [7] 2.02%

CCOC(=O)c1sc2nc(NC(=O)C3CC3)sc2c1C
inactive: growth inhibition [1] -0.51% | growth inhibition [2] -2.08% | viability increase [3] -5.8% | viability [4] 86% | viability [5] 82.2% | inhibition [6] 4.2% | RAM network inhibition [7] 3.96%

CCCc1ccc2c(N)c(C#N)sc2n1
inactive: growth inhibition [1] -9.88% | growth inhibition [2] 2.12% | viability increase [3] 0.61% | viability [4] 111% | viability [5] 104% | inhibition [6] 0.235% | RAM network inhibition [7] -0.37%

Cc1ccc2oc(=O)c3cnn(CC(=O)NC4CCC(C)CC4)c3c2c1 (centres undefined)
inactive: growth inhibition [1] -14.1% | growth inhibition [2] -15.1% | viability increase [3] 0.16% | viability [4] 94.4% | viability [5] 86% | inhibition [6] 1.02% | RAM network inhibition [7] 2.93%

CSc1cccc(NS(=O)(=O)c2cccc3nsnc23)c1
inactive: growth inhibition [1] -5.26% | growth inhibition [2] -8.19% | viability increase [3] -0.51% | viability [4] 88.6% | viability [5] 93.3% | inhibition [6] 0.885% | RAM network inhibition [7] 2.44%

O=C(CN(Cc1ccccc1)S(=O)(=O)c1ccccc1)NC1CC1
inactive: growth inhibition [1] -4.36% | growth inhibition [2] 11.6% | viability increase [3] -1.25% | viability [4] 102% | viability [5] 96% | inhibition [6] -0.45% | RAM network inhibition [7] 0.45%

CCOc1ccc(NC2CCN(C(C)=O)CC2)cc1
inactive: growth inhibition [1] -12.8% | growth inhibition [2] -7.46% | viability increase [3] 0.27% | viability [4] 95.2% | viability [5] 97% | inhibition [6] 0.625% | RAM network inhibition [7] 6.44%

O=C(Nc1ccc(Br)cc1F)c1ccncc1
inactive: growth inhibition [1] -7.26% | growth inhibition [2] -13.4% | viability increase [3] 1.37% | viability [4] 97% | viability [5] 98.6% | inhibition [6] 2.7% | RAM network inhibition [7] 5.07%

Cc1c(-n2cc(C(=O)O)c(=O)c3cc(F)c(N4CCCC4)c(F)c32)c(=O)n(-c2ccccc2)n1C
inactive: growth inhibition [1] -5.81% | growth inhibition [2] -11.4% | viability increase [3] -2.19% | viability [4] 98.8% | viability [5] 87.8% | inhibition [6] 2.6% | RAM network inhibition [7] 5.65%

O=S(=O)(CCc1ccccc1)N1CCOCC1
inactive: growth inhibition [1] 1.85% | growth inhibition [2] -1.08% | viability increase [3] -1.35% | viability [4] 106% | viability [5] 103% | inhibition [6] 0.8% | RAM network inhibition [7] 2.83%

CCNC(=O)COc1ccc2ccccc2c1
inactive: growth inhibition [1] -2.77% | growth inhibition [2] 3.62% | viability increase [3] 0.99% | viability [4] 97.4% | viability [5] 99.6% | inhibition [6] 1.06% | RAM network inhibition [7] 1.53%

O=C(COC(=O)c1ccc(S(=O)(=O)NCc2ccco2)cc1)Nc1ccccc1OC(F)F
inactive: growth inhibition [1] -8.88% | growth inhibition [2] -12.5% | viability increase [3] -2.64% | viability [4] 93.5% | viability [5] 93.7% | inhibition [6] 1.43% | RAM network inhibition [7] 7.18%

CCOC(=O)c1cc2c(n(-c3ccc(C)cc3)c1=O)CCCC2=O
inactive: growth inhibition [1] -9.02% | growth inhibition [2] -16.6% | viability increase [3] -3.28% | viability [4] 99.3% | viability [5] 94.8% | inhibition [6] 0.59% | RAM network inhibition [7] 2.29%

Reference: PubChem BioAssay
